From ChEMBL document CHEMBL1938352, “Discovery of potent and liver-targeted stearoyl-CoA desaturase (SCD) inhibitors in a bispyrrolidine series” (Bioorg Med Chem Lett, 2012) come the findings set out here.

Where only a bound is given, the exact number is not on record here.

Data set [1] addresses T1, Acyl-CoA desaturase 1 (Rattus norvegicus, UniProt P07308).
T1 sequence (P07308 whole entry): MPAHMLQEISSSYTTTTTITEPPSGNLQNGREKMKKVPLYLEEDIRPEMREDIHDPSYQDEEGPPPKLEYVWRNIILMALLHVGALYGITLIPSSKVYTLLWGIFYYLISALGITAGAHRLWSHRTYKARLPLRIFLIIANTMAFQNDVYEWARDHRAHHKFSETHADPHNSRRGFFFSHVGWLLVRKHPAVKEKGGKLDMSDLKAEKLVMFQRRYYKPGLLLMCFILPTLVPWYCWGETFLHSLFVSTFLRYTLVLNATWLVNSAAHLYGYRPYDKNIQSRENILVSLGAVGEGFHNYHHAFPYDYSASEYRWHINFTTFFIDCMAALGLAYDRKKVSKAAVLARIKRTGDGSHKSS
The experiment in a line: Inhibition of SCD-1 activity in rat liver microsomes assessed as reduction in [1-14C] stearoyl CoA desaturation by scintillation counting. Also noted: species or system Microsome. In a few lines: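 The enzymatic assay used SCD-induced rat liver microsomes. IC50 values are the average of at least two independent titrations.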

The next data set concerns the target T2, Stearoyl-CoA desaturase (Homo sapiens, UniProt O00767).
T2 sequence (O00767 whole entry): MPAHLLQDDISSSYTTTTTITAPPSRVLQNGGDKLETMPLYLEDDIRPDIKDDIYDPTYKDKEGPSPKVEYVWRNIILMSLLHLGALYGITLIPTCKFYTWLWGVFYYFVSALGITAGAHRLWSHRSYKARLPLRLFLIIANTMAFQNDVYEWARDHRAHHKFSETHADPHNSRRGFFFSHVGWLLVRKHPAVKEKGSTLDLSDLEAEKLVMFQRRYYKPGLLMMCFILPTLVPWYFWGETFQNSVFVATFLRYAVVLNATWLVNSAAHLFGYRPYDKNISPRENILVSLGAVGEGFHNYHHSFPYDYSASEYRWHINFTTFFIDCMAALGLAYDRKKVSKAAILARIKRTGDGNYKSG
The experiment in a line: Inhibition of SCD-1 activity in organic anion transporting polypeptides-deficient human HepG2 cells assessed as reduction in [1-14C] stearoyl CoA desaturation by scintillation counting. Format: cell-based. The gist of the method:
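The whole-cell assay used human hepatocellular carcinoma HepG2 cells, which lack active OATPs. IC50 values are the average of at least two independent titrations.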

In data set [2] the target is T1, Acyl-CoA desaturase 1. The data set is described as follows: Inhibition of SCD-1 activity in rat hepatocytes expressing organic anion transporting polypeptides assessed as reduction in [1-14C] stearoyl CoA desaturation by scintillation counting. Format: cell-based, Hepatocyte. The gist of the method: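 The cellular assay used rat hepatocytes with functional OATPs to assess active transport. IC50 values are the average of at least two independent titrations.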

The next data set deals with HepG2. The data set is described as follows: Ratio of IC50 for SCD-1 activity in organic anion transporting polypeptides-deficient human HepG2 cells to IC50 for SCD-1 activity in rat hepatocytes expressing organic anion transporting polypeptides. Format: cell-based. The gist of the method:
(§1)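 The fold shift is the ratio of IC50 values between two assays: rat liver microsomal enzyme, HepG2 whole cell, and OATP-containing rat hepatocytes. Each IC50 is the average of at least two independent titrations.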

Data set [3] has as its target T3, Acyl-CoA desaturase 1 (Rattus norvegicus) (UniProt P07308).
T3 sequence (whole entry): T1 sequence (P07308 whole entry)
The experiment in a line: Ratio of IC50 for SCD-1 activity in rat hepatocytes expressing organic anion transporting polypeptides to IC50 for SCD-1 activity in rat liver microsomes. The following applies: Hepatocyte, Microsome. In a few lines:
as §1

Data set [4] addresses Acyl-CoA (8-3)-desaturase (Homo sapiens, UniProt O60427). The experiment in a line: Inhibition of human delta-5 desaturase activity in human HepG2 cells using [1-14C]-stearic acid tracer. It counts as cell-based.
In a further data set the target is T4, Acyl-CoA 6-desaturase (Homo sapiens, UniProt O95864).
T4 sequence (O95864 whole entry): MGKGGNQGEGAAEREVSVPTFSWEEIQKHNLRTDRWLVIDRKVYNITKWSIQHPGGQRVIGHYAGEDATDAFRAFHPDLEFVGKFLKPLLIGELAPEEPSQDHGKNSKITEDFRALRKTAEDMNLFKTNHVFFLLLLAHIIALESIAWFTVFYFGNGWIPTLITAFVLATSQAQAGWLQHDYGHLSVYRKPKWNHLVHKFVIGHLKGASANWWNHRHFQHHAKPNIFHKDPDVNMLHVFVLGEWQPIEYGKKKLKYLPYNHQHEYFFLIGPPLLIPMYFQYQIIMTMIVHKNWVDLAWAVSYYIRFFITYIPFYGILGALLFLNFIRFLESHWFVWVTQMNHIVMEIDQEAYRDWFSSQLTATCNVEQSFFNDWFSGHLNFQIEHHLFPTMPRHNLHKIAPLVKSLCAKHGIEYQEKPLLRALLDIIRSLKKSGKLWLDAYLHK
The data set is described as follows: Inhibition of human delta-6 desaturase activity in human HepG2 cells using [1-14C]-stearic acid tracer. Format: cell-based.

A short description of data set [5]: AUC (0 to 6 hrs) in C57BL/6 mouse at 10 mg/kg, po. Also noted: time < 6 hr, dose 10 mg/kg, route oral. Format: ADME, organism-based, C57BL6. To be noted: plasma. The gist of the method:
(§2)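 C57BL6 mice were dosed orally at 10 mg/kg. Drug exposure was measured over 0–6 h to give AUC_0–6h, and oral bioavailability (F) was also determined.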

Data set [6] in a line: Oral bioavailability in C57BL/6 mouse at 10 mg/kg. The following applies: in vivo. Format: ADME, organism-based, C57BL6. In a few lines:
as §2

Data set [7] relates to Mus musculus. The experiment in a line: Antidiabetic activity in C57BL/6 mouse LPD model assessed as reduction in liver SCD activity at 14.8 uM liver concentration dosed at 10 mg/kg, po measured 3 hrs post dosing. To be noted: C57BL6, 3 h. It counts as functional.
A short description of data set [8]: Drug level in liver of C57BL/6 mouse at 10 mg/kg, po measured 6 hrs post dosing. Also noted: dose 10 mg/kg, route oral. It counts as ADME, organism-based, C57BL6. The following applies: read-out: Drug uptake. In a few lines: (§3)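 Tissue distribution was measured in mice given 10 mg/kg PO, n = 2. Liver, plasma and Harderian gland drug concentrations were measured 6 h post dose. Liver/plasma and liver/Harderian ratios were taken from these concentrations.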

For data set [9], the target named is T5, Acyl-CoA desaturase 1 (Mus musculus, UniProt P13516).
T5 sequence (P13516 whole entry): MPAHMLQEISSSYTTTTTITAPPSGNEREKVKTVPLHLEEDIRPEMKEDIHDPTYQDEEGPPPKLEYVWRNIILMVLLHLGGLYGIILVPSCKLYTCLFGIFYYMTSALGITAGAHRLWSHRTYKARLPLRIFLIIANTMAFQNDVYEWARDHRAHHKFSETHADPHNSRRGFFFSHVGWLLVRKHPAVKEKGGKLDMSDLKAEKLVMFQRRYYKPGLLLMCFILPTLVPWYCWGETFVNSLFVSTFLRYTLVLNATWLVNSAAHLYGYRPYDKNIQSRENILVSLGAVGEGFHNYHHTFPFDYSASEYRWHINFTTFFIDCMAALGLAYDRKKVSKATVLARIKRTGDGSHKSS
The data set is described as follows: Inhibition of mouse SCD-1.

Data set [10] addresses T6, Stearoyl-CoA desaturase 5 (Homo sapiens, UniProt Q86SK9).
T6 sequence (Q86SK9 whole entry): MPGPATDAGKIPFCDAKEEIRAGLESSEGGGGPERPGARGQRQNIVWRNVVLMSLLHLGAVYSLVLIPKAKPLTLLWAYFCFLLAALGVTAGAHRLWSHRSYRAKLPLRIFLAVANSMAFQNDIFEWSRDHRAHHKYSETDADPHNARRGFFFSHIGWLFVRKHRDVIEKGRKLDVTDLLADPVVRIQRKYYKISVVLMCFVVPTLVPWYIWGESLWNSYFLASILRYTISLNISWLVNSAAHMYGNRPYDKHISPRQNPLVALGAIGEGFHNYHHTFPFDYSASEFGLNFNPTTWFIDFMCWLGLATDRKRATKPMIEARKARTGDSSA
The data set is described as follows: Inhibition of human SCD-5.

The nature of data set [11]: Drug level in plasma of C57BL/6 mouse at 10 mg/kg, po measured 6 hrs post dosing. Format: ADME, organism-based, C57BL6. Also noted: dose 10 mg/kg, route oral. To be noted: read-out: Drug uptake. The gist of the method:
as §3

The nature of data set [12]: Drug level in harderian gland of C57BL/6 mouse at 10 mg/kg, po measured 6 hrs post dosing. Format: ADME, organism-based, C57BL6. The arrangement: dose 10 mg/kg, route oral. The following applies: read-out: Drug uptake. In a few lines: as §3
The nature of data set [13]: Ratio of drug uptake in liver to plasma of C57BL/6 mouse at 10 mg/kg, po measured 6 hrs post dosing. It counts as ADME, organism-based, C57BL6. Also noted: dose 10 mg/kg, route oral. In a few lines: as §3
Data set [14] concerns Mus musculus. The data set is described as follows: Antidiabetic activity in C57BL/6 mouse LPD model assessed as reduction in liver SCD activity at 7.7 uM liver concentration dosed at 2 mg/kg, po measured 3 hrs post dosing. Format: functional. To be noted: C57BL6, 3 h.
Data set [15] relates to Mus musculus. The experiment in a line: Ratio of drug uptake in liver to harderian gland of C57BL/6 mouse at 10 mg/kg, po measured 6 hrs post dosing. To be noted: in vivo.
Data set [16] has as its system Mus musculus. The experiment in a line: Antidiabetic activity in C57BL/6 mouse LPD model assessed as reduction in liver SCD activity at 4.9 uM liver concentration dosed at 2 mg/kg, po measured 3 hrs post dosing. To be noted: C57BL6, 3 h. Format: functional.
The subject of data set [17] is Mus musculus. The experiment in a line: Antidiabetic activity in C57BL/6 mouse LPD model assessed as reduction in liver SCD activity at 1.6 uM liver concentration dosed at 0.4 mg/kg, po measured 3 hrs post dosing. To be noted: C57BL6, 3 h. It counts as functional.
In data set [18] the test system is Mus musculus. The data set is described as follows: Antidiabetic activity in po dosed C57BL/6 mouse LPD model assessed as reduction in liver SCD activity measured 3 hrs post dosing. The following applies: C57BL6, Liver.

Chain of Acyl-CoA (8-3)-desaturase (O60427 whole entry): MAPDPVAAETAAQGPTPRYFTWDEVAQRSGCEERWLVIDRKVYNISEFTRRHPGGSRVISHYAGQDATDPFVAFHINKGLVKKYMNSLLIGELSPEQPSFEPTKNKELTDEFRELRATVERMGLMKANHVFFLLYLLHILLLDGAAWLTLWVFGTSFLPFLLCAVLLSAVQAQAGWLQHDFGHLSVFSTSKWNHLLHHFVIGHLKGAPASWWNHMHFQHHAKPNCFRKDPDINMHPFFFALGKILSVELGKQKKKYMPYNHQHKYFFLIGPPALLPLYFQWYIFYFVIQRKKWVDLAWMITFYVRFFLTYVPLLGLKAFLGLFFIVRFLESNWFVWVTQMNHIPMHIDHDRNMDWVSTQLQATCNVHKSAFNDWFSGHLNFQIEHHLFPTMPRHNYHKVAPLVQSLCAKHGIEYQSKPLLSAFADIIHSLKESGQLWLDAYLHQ

As to `O=C(O)Cn1nnc(-c2cnc(N3CC4(C3)CN(c3cc(F)ccc3Cl)C4)s2)n1`, the IC50 on Acyl-CoA desaturase 1 [1] was determined as 43 nM; at Stearoyl-CoA desaturase it was 50.9 µM; on Acyl-CoA desaturase 1 [2], 103 nM.
In the same order, the values of `O=C(O)Cn1nnc(-c2nnc(N3CC4CN(c5cc(F)ccc5Cl)CC4C3)s2)n1` (stereo not drawn) are 59 nM, more than 10 µM and 300 nM.
Turning to `O=C(O)Cn1nnc(-c2cc(N3CC4CN(c5cc(F)ccc5Cl)CC4C3)no2)n1` (stereo not drawn), the 50% inhibitory concentration (IC50) was 24 nM at Acyl-CoA desaturase 1 [1]; 9.9 µM at Stearoyl-CoA desaturase; 198 nM on Acyl-CoA desaturase 1 [2]; more than 80 µM in data set [4]; more than 80 µM against Acyl-CoA 6-desaturase; 18 nM at Acyl-CoA desaturase 1 [9]. Further, half-maximal inhibition in [10] (IC50) required 242 nM. The Ratio IC50 turned out to be 50 with HepG2 and 8 in data set [3]. In addition, in data set [5], the AUC(0-t) at 6 h was determined as 2.1 µM·h. The compound also returned a bioavailability in data set [6] of 24%. Also, in the data set on Mus musculus [7], the inhibition in vivo at 10 mg/kg was determined as 72%. Further, in data set [8], the concentration at 6 h came to 2.7 µM.
Regarding `O=C(O)Cn1nnc(-c2cnc(N3CCC4(CC3)CN(c3cc(F)ccc3Cl)C4)s2)n1`, the IC50 at Acyl-CoA desaturase 1 [1] was 36 nM; on Stearoyl-CoA desaturase, more than 100 µM; on Acyl-CoA desaturase 1 [2] it was 438 nM.
Take `O=C(O)Cn1nnc(-c2cnc(N3CCN(c4cc(F)ccc4Cl)CC3)s2)n1`: the IC50 on Acyl-CoA desaturase 1 [1] came out at 28 nM; on Stearoyl-CoA desaturase it was 4.2 µM; on Acyl-CoA desaturase 1 [2], 134 nM; against Acyl-CoA desaturase 1 [9], 21 nM. In data set [5], this compound showed an AUC(0-t) at 6 h of 0.7 µM·h. In data set [6], this compound returned a bioavailability of 15%. The concentration at 6 h in [8] was 9.3 µM; in data set [11] it was 220 nM; in data set [12], 50 nM. Besides, in [13], the Kp at 6 h worked out at 40. In addition, the inhibition in vivo at 2 mg/kg with Mus musculus [14] worked out at 61%. Besides, the Ratio in the data set with Mus musculus [15] was found to be 180.
On to `O=C(O)Cn1nnc(-c2cc(N3CCC(Oc4cc(F)ccc4Br)CC3)no2)n1` [MK-8245], for which the inhibition in vivo at 2 mg/kg in the data set on Mus musculus [16] was determined as 89%. Besides, the inhibition in vivo at 0.4 mg/kg in the data set on Mus musculus [17] was 49%. In addition, the concentration at 6 h in [11] is 30 nM. In addition, the Kp at 6 h in [13] amounted to 90. In addition, the 50% effective dose (ED50) with Mus musculus [18] amounted to 1 mg/kg.
As for `O=C(O)Cn1nnc(-c2cnc(N3C[C@@H]4C[C@H]3CN4c3cc(F)ccc3Cl)s2)n1`, the IC50 at Acyl-CoA desaturase 1 [1] is 29 nM; on Stearoyl-CoA desaturase it was 9.14 µM; at Acyl-CoA desaturase 1 [2], 176 nM.
In the same order, the values of `O=C(O)Cn1nnc(-c2cnc(N3CC4CN(c5cc(F)ccc5Cl)CC4C3)s2)n1` (stereo not drawn) are 34 nM, 15.4 µM and 233 nM.
In the same order, the values of `O=C(O)Cn1nnc(-c2cnc(N3CC4(CCN(c5cc(F)ccc5Cl)CC4)C3)s2)n1` are 128 nM, more than 100 µM and 506 nM.
